Results from ChEMBL document CHEMBL1144782, “Isoindolo[2,1-a]quinoxaline derivatives, novel potent antitumor agents with dual inhibition of tubulin polymerization and topoisomerase I” (2008).

Experiments:
Type in all cases: functional
HOP-92 = experiment: Antitumor activity against human HOP92 cells
Outline: (§1)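 Run by the NCI in its in vitro disease-oriented screen of about 60 human tumour cell lines. For each line it reports pGI50 (50% net growth inhibition), pTGI (total growth inhibition) and pLC50 (50% net cell death), each as –log molar concentration. Where an effect was not reached within the tested range, the highest tested concentration was used.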

NCI-H23 = experiment: Antitumor activity against human NCI-H23 cells; outline: as §1
NCI-H522 = experiment: Antitumor activity against human NCI-H522 cells; outline: as §1
HCC 2998 = experiment: Antitumor activity against human HCC2998 cells; outline: as §1
HCT-116 = experiment: Antitumor activity against human HCT116 cells; outline: as §1
KM12 = experiment: Antitumor activity against human KM12 cells; outline: as §1
SF-268 [1] = experiment: Antitumor activity against human SF268 cells; outline: as §1
SF-295 = experiment: Antitumor activity against human SF295 cells; outline: as §1
SF-539 = experiment: Antitumor activity against human SF539 cells; outline: as §1
SNB-19 = experiment: Antitumor activity against human SNB19 cells; outline: as §1
U-251 = experiment: Antitumor activity against human U251 cells
Outline: (§2)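 NCI 60-cell-line screen. Parameters were GI50 (50% net growth inhibition), TGI and LC50, each reported as –log molar concentration. Where an effect was not reached within the tested range, the highest tested concentration was used in the calculation.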

LOX IMVI = experiment: Antitumor activity against human LOXIMVI cells; outline: as §1
M14 = experiment: Antitumor activity against human M14 cells; outline: as §1
SK-MEL-28 = experiment: Antitumor activity against human SKMEL28 cells; outline: as §1
SK-MEL-5 = experiment: Antitumor activity against human SKMEL5 cells; outline: as §1
UACC-257 = experiment: Antitumor activity against human UACC257 cells; outline: as §2
UACC-62 = experiment: Antitumor activity against human UACC62 cells; outline: as §2
IGROV-1 = experiment: Antitumor activity against human IGROV1 cells; outline: as §1
OVCAR-4 = experiment: Antitumor activity against human OVCAR4 cells; outline: as §1
OVCAR-5 = experiment: Antitumor activity against human OVCAR5 cells; outline: as §1
OVCAR-8 = experiment: Antitumor activity against human OVCAR8 cells; outline: as §1
SK-OV-3 = experiment: Antitumor activity against human SKOV3 cells; outline: as §1
A498 = experiment: Antitumor activity against human A498 cells; outline: as §1
ACHN = experiment: Antitumor activity against human ACHN cells; outline: as §1
CAKI-1 = experiment: Antitumor activity against human CAKI1 cells; outline: as §1
RXF 393 = experiment: Antitumor activity against human RXF393 cells; outline: as §1
NCI-H460 = experiment: Cell viability against human NCI-H460 cells at 10 uM
SF-268 [2] = experiment: Cell viability against human SF268 cells at 10 uM
RPMI-8226 = experiment: Antitumor activity against human RPMI8226 cells; outline: as §1
MOLT-4 = experiment: Antitumor activity against human MOLT4 cells; outline: as §1
SR = experiment: Antitumor activity against human SR cells; outline: as §2
A549 = experiment: Antitumor activity against human A549 cells; outline: as §1
HOP-62 = experiment: Antitumor activity against human HOP62 cells; outline: as §1
MCF7 = experiment: Antitumor activity against human MCF7 cells; outline: as §1
[3] = Antitumor activity against human […] cells; outline: as §1
Hs-578T = experiment: Antitumor activity against human HS578T cells; outline: as §1
MDA-MB-435 = experiment: Antitumor activity against human MDA-MB-435 cells; outline: as §1
T47D = experiment: Antitumor activity against human T47D cells; outline: as §2
CCRF-CEM [4] = experiment: Growth inhibition of human vinblastine-resistant CEM cells after 72 hrs by MTT assay
Outline: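 Growth inhibition by MTT after 72 h incubation. Resistant sublines: LoVoDoxo and MCF-7 MDR were kept in 0.1 µg/mL doxorubicin; CEMVbl-100 was selected against vinblastine. GI50 given as mean ± SEM of three independent experiments. Resistance index is resistant-line GI50 over parental GI50.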

CCRF-CEM [5] = experiment: Resistance index, Ratio of GI50 for human vinblastine-resistant CEM cells to GI50 for human CEM cells
[6] = read-out: Log LC50 (the source's name) (converted)

## COc1ccc2c(c1)[nH]c(=O)c1c3ccccc3cn21
HOP-92
  GI50: 1000 nM
  LC50: 39800 nM
HOP-92; read-out: pTGI (converted)
  TGI: 15800 nM
NCI-H23
  GI50: 42.7 nM
  LC50 (50% net cell kill): > 100000 nM
NCI-H23; read-out: pTGI (converted)
  TGI: 3390 nM
NCI-H522
  GI50: 60.3 nM
NCI-H522; [6]
  CC50: 10000 nM
NCI-H522; read-out: pTGI (converted)
  TGI: 2290 nM
HCC 2998
  GI50: 18.2 nM
  LC50: 501 nM
HCC 2998; read-out: pTGI (converted)
  TGI: 49 nM
HCT-116
  GI50: 39.8 nM
  LC50: 4470 nM
HCT-116; read-out: pTGI (converted)
  TGI: 1320 nM
KM12
  GI50: 33.1 nM
  LC50 (50% net cell death): 6030 nM
KM12; read-out: pTGI (converted)
  TGI: 1510 nM
SF-268 [1]
  GI50: 74.1 nM
SF-268 [1]; [6]
  CC50: 87100 nM
SF-268 [1]; read-out: pTGI (converted)
  TGI: 2950 nM
SF-295
  GI50: 26.9 nM
SF-295; [6]
  CC50: 4170 nM
SF-295; read-out: pTGI (converted)
  TGI: 1050 nM
SF-539
  GI50: 22.9 nM
  LC50 (50% net cell kill): 2750 nM
SF-539; read-out: pTGI (converted)
  TGI: 70.8 nM
SNB-19
  GI50: 38.9 nM
SNB-19; [6]
  CC50: > 100000 nM
SNB-19; read-out: pTGI (converted)
  TGI: 4070 nM
U-251
  GI50: 43.6 nM
U-251; [6]
  CC50: 5010 nM
U-251; read-out: pTGI (converted)
  TGI: 1510 nM
LOX IMVI
  GI50: 70.8 nM
  LC50 (50% net cell kill): 4470 nM
LOX IMVI; read-out: pTGI (converted)
  TGI: 1780 nM
M14
  GI50: 10 nM
M14; [6]
  CC50: 3630 nM
M14; read-out: pTGI (converted)
  TGI: 12900 nM
SK-MEL-28
  GI50: 52.5 nM
SK-MEL-28; [6]
  CC50: 6610 nM
SK-MEL-28; read-out: pTGI (converted)
  TGI: 2510 nM
SK-MEL-5
  GI50: 28.2 nM
  LC50: 3470 nM
SK-MEL-5; read-out: pTGI (converted)
  TGI: 1170 nM
UACC-257
  GI50: 5130 nM
  LC50: 74100 nM
UACC-257; read-out: pTGI (converted)
  TGI: 30900 nM
UACC-62
  GI50: 74.1 nM
  LC50: 4370 nM
UACC-62; read-out: pTGI (converted)
  TGI: 1910 nM
IGROV-1
  GI50: 74.1 nM
IGROV-1; [6]
  CC50: 8510 nM
IGROV-1; read-out: pTGI (converted)
  TGI: 2290 nM
OVCAR-4
  GI50: 91.2 nM
  LC50 (50% net cell kill): > 100000 nM
OVCAR-4; read-out: pTGI (converted)
  TGI: 5130 nM
OVCAR-5
  GI50: 100 nM
  LC50 (50% net cell death): 77600 nM
OVCAR-5; read-out: pTGI (converted)
  TGI: 7940 nM
OVCAR-8
  GI50: 57.5 nM
  LC50 (50% net cell death): > 100000 nM
OVCAR-8; read-out: pTGI (converted)
  TGI: 2340 nM
SK-OV-3
  GI50: 38.9 nM
  LC50 (50% net cell kill): 8510 nM
SK-OV-3; read-out: pTGI (converted)
  TGI: 1620 nM
A498
  GI50: 22.4 nM
A498; [6]
  CC50: > 100000 nM
A498; read-out: pTGI (converted)
  TGI: 1350 nM
ACHN
  GI50: 126 nM
  LC50 (50% net cell kill): 4370 nM
ACHN; read-out: pTGI (converted)
  TGI: 1820 nM
CAKI-1
  GI50: 35.5 nM
  LC50: 5130 nM
CAKI-1; read-out: pTGI (converted)
  TGI: 2000 nM
RXF 393
  GI50: 20.4 nM
RXF 393; [6]
  CC50: > 100000 nM
RXF 393; read-out: pTGI (converted)
  TGI: 3160 nM
NCI-H460
  Activity: 0%
SF-268 [2]
  Activity: 1%
RPMI-8226
  GI50: 36.3 nM
RPMI-8226; [6]
  CC50: 6920 nM
RPMI-8226; read-out: pTGI (converted)
  TGI: 1410 nM
MOLT-4
  GI50: 77.6 nM
  LC50: 75900 nM
MOLT-4; read-out: pTGI (converted)
  TGI: 2140 nM
SR
  GI50: 10 nM
  LC50: 75900 nM
SR; read-out: pTGI (converted)
  TGI: 2040 nM
A549
  GI50: 67.6 nM
A549; [6]
  CC50: 6030 nM
A549; read-out: pTGI (converted)
  TGI: 1660 nM
HOP-62
  GI50: 30.9 nM
  LC50 (50% net cell death): 3890 nM
HOP-62; read-out: pTGI (converted)
  TGI: 1230 nM
MCF7
  GI50: 28.2 nM
  LC50 (50% net cell kill): 5500 nM
MCF7; read-out: pTGI (converted)
  TGI: 1450 nM
[3]
  GI50: 56.2 nM
  LC50: 3090 nM
[3]; read-out: pTGI (converted)
  TGI: 741 nM
Hs-578T
  GI50: 51.3 nM
Hs-578T; [6]
  CC50: > 100000 nM
Hs-578T; read-out: pTGI (converted)
  TGI: 2690 nM
MDA-MB-435
  GI50: 4.07 nM
  LC50 (50% net cell death): > 100000 nM
MDA-MB-435; read-out: pTGI (converted)
  TGI: 20.9 nM
T47D
  GI50: 47.9 nM
  LC50: > 100000 nM
T47D; read-out: pTGI (converted)
  TGI: 4570 nM
CCRF-CEM [4]
  GI50: 20 nM
CCRF-CEM [5]
  RatioGI50: 1
